Measurements published in EPA's CvTdb concentration-time database.
“And” between values parts separate entries of the source, which are not always exact repeats. Identical values can stand only once.

Tests used:
[1] = tested on: rat; assay: concentration in blood after dosing; settings: duration: 4 hr, male
[2] = tested on: rat; assay: concentration in blood after dosing; negative times count back from the end of exposure; settings: inhalation
[3] = tested on: Rat; assay: concentration in plasma after dosing; settings: dosed: Phenolphthalein, 25 mg/kg, iv, Male, F344
[4] = tested on: rat; assay: concentration in blood after dosing; settings: dosed: toluene, 3000 ppm, dermal, duration: 4 hr, male, F344
[5] = tested on: rat; assay: concentration in blood after dosing; settings: dosed: toluene, 3000 ppm, dermal, duration: 4 hr, male, F344; remark: listed apart in the source
[6] = tested on: human; assay: concentration in Capillary Blood after dosing; settings: dosed: toluene, 200 mg/m^3, inhalation, duration: 2 hr, male
Outline: (§1)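 Points were largely digitised from plot screenshots with WebPlotDigitizer or otherwise copied from tables, and they remain in the units each source reported. They come from published in vivo toxicokinetic studies and two structured collections. Sampling and analytical methods follow each source and were often not reported.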

[7] = tested on: rat; assay: concentration in blood after dosing; settings: dosed: toluene, 3000 ppm, dermal, duration: 4 hr, male, F344; remark: listed apart in the source
[8] = tested on: rat; assay: concentration in blood after dosing; settings: dosed: toluene, 3000 ppm, dermal, duration: 4 hr, male, F344; remark: listed apart in the source
[9] = tested on: rat; assay: concentration in blood after dosing; settings: dosed: toluene, 3000 ppm, dermal, duration: 4 hr, male, F344; remark: listed apart in the source
[10] = tested on: human; assay: concentration in blood after dosing; settings: dosed: toluene, 100 ppm, dermal, duration: 30 min, person
Outline: as §1

[11] = tested on: rat; assay: amount in expired air after dosing (umol); settings: dosed: methanol, 100 mg/kg, iv, male, CDF(F344)/CrlBR

c1ccoc1 [furan]
[1], dosed: furan, inhalation, Fischer-344
Settings	concentration in blood
0.1053 h, 52 ppm	111 ng/mL
0.1054 h, 52 ppm	93 ng/mL
0.1745 h, 107 ppm	142 ng/mL
0.3024 h, 107 ppm	101 ng/mL
0.3025 h, 107 ppm	88.4 ng/mL
0.5398 h, 208 ppm	98.4 ng/mL
0.54 h, 208 ppm	82.3 ng/mL
0.7855 h, 208 ppm	47 ng/mL
0.7856 h, 208 ppm	41.2 ng/mL
0.7857 h, 208 ppm	35.7 ng/mL
130 s, 107 ppm	387 ng/mL and 348 ng/mL
131 s, 107 ppm	309 ng/mL
132 s, 208 ppm	945 ng/mL
133 s, 208 ppm	772 ng/mL and 654 ng/mL

CC(C)O [isopropanol]
[2], dosed: isopropanol, duration: 360 min
Settings	concentration in blood [ng/mL]
0.3018 h, 476 ppm	26000
0.31 h, 4960 ppm	738000
0.5307 h, 476 ppm	18300
0.5409 h, 4960 ppm	647000
1.039 h, 476 ppm	12200
1.102 h, 4960 ppm	552000
1.98 h, 476 ppm	6110
2.098 h, 4960 ppm	367000
3.047 h, 476 ppm	6110
3.117 h, 4960 ppm	240000
5.995 h, 476 ppm	1530
6.019 h, 4960 ppm	67200
12.07 h, 4960 ppm	12200
98 s, 4960 ppm	871000

concentration in blood [ng/mL], [2], dosed: isopropanol, duration: 360 min, during exposure
Settings	-195 s	-5.546 h	-5.517 h	-5.06 h	-4.913 h	-3.002 h	-2.938 h
476 ppm	32100	–	7640	12200	–	21400	–
4960 ppm	–	141000	–	–	241000	–	544000

O=C1OC(c2ccc(O)cc2)(c2ccc(O[C@@H]3O[C@H](C(=O)O)[C@@H](O)[C@H](O)[C@H]3O)cc2)c2ccccc21 (some centres not stated) [Phenolphthalein glucuronide]
[3]
Settings	concentration in plasma [ng/mL]
2.5 min	6980
20 h	8900

Cc1ccccc1 [toluene]
[1], dosed: toluene, 3000 ppm, dermal, F344
Settings	concentration in blood [ng/mL]
0.5 h	4530
1 h	5230
2 h	5470
3 h	6610
4 h	6640

Settings	concentration in Capillary Blood [nM]	concentration in blood
[4], 0.5 h	–	1230 ng/mL
[4], 1 h	–	2720 ng/mL
[4], 2 h	–	4560 ng/mL
[4], 3 h	–	5160 ng/mL
[4], 4 h	–	5840 ng/mL
[5], 0.5 h	–	4120 ng/mL
[5], 1 h	–	1330 ng/mL
[5], 2 h	–	8440 ng/mL
[5], 3 h	–	10100 ng/mL
[5], 4 h	–	12100 ng/mL
[6], 0.1631 h	5870	–
[6], 0.2703 h	6730	–
[6], 0.5028 h	8250	–
[6], 0.7659 h	9110	–
[6], 1.003 h	9630	–
[6], 1.104 h	9000	–
[6], 1.493 h	10300	–
[6], 1.737 h	10300	–
[6], 1.969 h	10400	–
[6], 2.075 h	4980	–
[6], 2.15 h	4310	–
[6], 2.236 h	4010	–
[6], 2.514 h	3210	–
[6], 3.028 h	1540	–
[6], 3.361 h	1330	–
[6], 3.69 h	1220	–
[6], 4.023 h	1050	–
[6], 4.349 h	959	–
[6], 4.444 h	711	–
[6], 4.673 h	867	–
[6], 5.349 h	763	–
[6], 5.678 h	671	–
[6], 5.993 h	632	–
[6], 334 s	4060	–
[7], 0.5 h	–	2160 ng/mL
[7], 1 h	–	3520 ng/mL
[7], 2 h	–	5470 ng/mL
[7], 3 h	–	4800 ng/mL
[7], 4 h	–	7390 ng/mL
[8], 0.5 h	–	2910 ng/mL
[8], 1 h	–	5540 ng/mL
[8], 2 h	–	6830 ng/mL
[8], 3 h	–	8230 ng/mL
[8], 4 h	–	8240 ng/mL
[9], 0.5 h	–	1830 ng/mL
[9], 1 h	–	3670 ng/mL
[9], 2 h	–	5070 ng/mL
[9], 3 h	–	5760 ng/mL
[9], 4 h	–	7030 ng/mL
[10], 0.2477 h	–	510 nM
[10], 0.499 h	–	1720 nM
[10], 0.7454 h	–	1620 nM
[10], 0.9948 h	–	1210 nM
[10], 1.5 h	–	941 nM
[10], 2.49 h	–	655 nM
[10], 3.495 h	–	453 nM

[2], dosed: toluene, 100 ppm, duration: 2 hr, male, Wistar
Settings	concentration in blood [nM]
0.996 h	2600
2.004 h	1520

[2], dosed: toluene, 100 ppm, duration: 2 hr, male, Wistar, during exposure
Settings	concentration in blood [nM]
-20 s	8210
-1.759 h	5580
-1.503 h	6410
-1.005 h	6950
-0.5053 h	9060

O=C=O [carbon dioxide]
[11]
Settings	amount in expired air
0.2199 h	1.76
0.5362 h	6.28
0.9412 h	13.1
1.448 h	25.8
1.93 h	37.7
2.933 h	81.5
4.445 h	151
5.995 h	221
8.01 h	278
10.01 h	322
12.03 h	335
15.08 h	344
